# MrgX1 antagonist: antagonists of human MrgX1 receptor, primary screen, HEK293 cells, Fluo-4 calcium flux; BAM8-22 antagonism; stronger effect = lower value; hit rate 1.3% among 310,000; B-score at 10 µM;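 active = calcium-response B-score plate-corrected more than 3 library SD below zero, starting fluorescence within 5 deviations, no agonist response on first addition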;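 also: peak minus trough fluorescence over baseline after final BAM8-22 challenge near maximal dose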
# RGS4 act: RGS4 potentiators or activators, primary screen, cell-based, HEK293 M3R inducible RGS4, calcium flux; carbachol calcium flux Fluo4; stronger effect = lower value; B-score at 10 µM; hit rate 0.92% among 310,000;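 active = B-score of the integrated calcium signal more than 4 SD below the library mean, with starting fluorescence not abnormally high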;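 also: negative B-score means reduced calcium response which marks RGS4 activation or potentiation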
#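 test system = M3R-expressing HEK293 line, RGS4 induced by doxycycline | probe or stimulus = carbachol at ECmax as muscarinic agonist stimulus | timing = dye loading 30 min 37 °C, buffer rest 30 min RT | signal = calcium dye Fluo4 fluorescence | evaluation = B score from integrated fluorescence ratio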
# RGS4 inh: RGS4 inhibitors, primary screen, cell-based, HEK293 M3R inducible RGS4, calcium flux; B-score at 10 µM; Fluo-4 calcium flux; stronger effect = higher value; triggered by carbachol at its EC20; hit rate 0.45% among 310,000; Regulator of G-protein signaling 4 (Homo sapiens), P49798;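 active = B-score, a plate-corrected calcium signal, over three deviations above library mean, with baseline fluorescence within five deviations of library mean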;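 also: RGS4 expression induced by doxycycline in cells with stable M3 receptor; B-score is computed from the integrated fluorescence ratio over baseline after carbachol; higher B-score means a larger calcium signal and so more RGS4 inhibition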
# Cl transport mod: KCC2 cotransporter modulators, thallium flux, primary screen, cell-based, HEK293 KCC2, FluoZin-2 fluorescence, MLSMR; Solute carrier family 12 member 5 (Homo sapiens), Q9H2X9; KCC2 cells, thallium flux FluoZin-2 fluorescence; B-score of Tl+ flux slope (higher = more flux/activation; lower = inhibition) at 10 µM; hit rate 2.2% among 190,000;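 active = thallium flux slope and its plate-corrected score both differing from the plate sample mean at a set confidence after two filtering rounds, in either direction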;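 also: slope of fluorescence scaled to starting intensity during 10 to 20 s after thallium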
# MrgX1 allo act: positive allosteric modulators of MrgX1, primary screen, HEK293 cells, Fluo-4 calcium flux; AID 588675, 2011; FDSS; stronger effect = higher value; hit rate 0.63% among 310,000; B-score at 10 µM;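 active = plate-corrected calcium response at least 3 library SD above typical, normal starting fluorescence, not activating the receptor alone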;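 also: compound read alongside a low EC10 to EC30 dose of BAM8-22 agonist; peak minus trough fluorescence over baseline measured at the second addition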
# MrgX1 agonist: agonists of human MrgX1 receptor, primary screen, HEK293 cells, Fluo-4 calcium flux. Mas-related G-protein coupled receptor member X1 (Homo sapiens), Q96LB2. Fluo-4 calcium fluorescence, agonist mode; stronger effect = higher value. B-score at 10 µM. hit rate 0.44% among 310,000. AID 588627, 2011;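 active = calcium response B-score plate-corrected fluorescence ratio at least 3 library SD, with starting fluorescence B-score inside 5 SD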
#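 Test system: HEK293 cells stably expressing human MrgX1 receptor; Input: fifteen thousand cells per well; Dosing: compound delivered in addition one of three; Schedule: overnight seeding, then 1 h dark dye loading; Technique: Fluo-4 NW calcium fluorescence; Measure: B-scored fluorescence response ratio; Controls: positive and negative controls per plate.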
# KCC2 secondary: KCC2 modulators in sodium-free buffer, confirmation, cell-based, HEK293 KCC2, thallium flux, secondary assay. shares compounds with Cl transport mod. FluoZin2 fluorescence; stronger effect = higher value. normalised thallium flux (F/F0 slope) at 10 µM. hit rate 15% among 3,700;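 active = thallium flux slope above the same plate's solvent-only control mean plus 3 SD; inconclusive = the two replicate wells disagree; inactive = no significant difference from solvent-only control wells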
# KCC2 bumet counter: thallium flux persisting under bumetanide in KCC2 cells, confirmation, counter-screen for KCC2 modulator project, cell-based, HEK293 KCC2, FluoZin2, secondary assay 3; hit rate 49% among 3,700; HEK293-KCC2 + bumetanide/ouabain; stronger effect = higher value; normalized thallium flux at 10 µM; shares compounds with Cl transport mod;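 active = thallium entry rate above the same plate's blocked-transporter control wells by more than 3 SD; inconclusive = the two repeat wells disagree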;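 also: raw slope of fluorescence over initial fluorescence between 10 and 20 s after thallium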
# KCC2 secondary2: KCC2 modulators without ouabain present, confirmation, cell-based, HEK293 KCC2, thallium flux, FluoZin2, secondary assay 2. shares compounds with Cl transport mod. hit rate 23% among 3,700. AID 1715, 2009. normalized thallium flux at 10 µM. thallium flux FluoZin2 fluorescence; actives lie on both sides; F/F0 rise rate, 10–20 s post-thallium;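 active = thallium flux slope more than 3 SD above or below the plate's solvent-only control mean, mostly below; inconclusive = the two repeat wells disagreed; inactive = no significant shift from solvent-only controls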;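 also: raw slope with 0.1% DMSO as baseline and bumetanide as block control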
# HEK293 Tl flux: thallium flux modulation in parental HEK cells, confirmation, counter-screen for KCC2 modulator project, cell-based, counterscreen 1 | shares compounds with Cl transport mod | HEK293 parental cells, thallium flux FluoZin2, ouabain; baseline-ratio fluorescence slope, 10–20 s after thallium | hit rate 46% among 3,700 | thallium flux rate (normalised fluorescence) at 10 µM;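 active = thallium flux rate significantly above the same plate's solvent-only control wells, beyond their mean plus 3 SD; inconclusive = the two replicate wells gave conflicting results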
# KCC2 retest ouab: KCC2 inhibitors and activators, ouabain retest, confirmation, HEK-KCC2 cells; shares compounds with Cl transport mod; HEK293-KCC2, thallium flux FluoZin2 fluorescence; bidirectional: low = inhibitor, high = activator; raw Tl+ flux slope (below DMSO = inhibition, above = activation) at 10 µM; hit rate 48% among 3,700;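 active = thallium flux slope beyond 3 SD from same-plate DMSO control mean in most replicates, usually higher, sometimes lower; inconclusive = repeat tests gave conflicting results; inactive = no significant difference from controls in most replicates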;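 also: slope of initial-normalized fluorescence between seconds 10 and 20 after thallium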
# HEK293 Tl flux2: native HEK Tl+ uptake effects, second counter-screen – HEK cells, counterscreen 2, counter-screen for KCC2 modulator project, confirmation | HEK293 parental, thallium flux FluoZin-2 fluorescence slope | hit rate 33% among 3,700 | shares compounds with Cl transport mod | thallium flux slope at 10 µM | AID 1718, 2009;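 active = thallium flux slope above the same plate's solvent-control mean plus 3 SD in both duplicate wells; inconclusive = duplicate wells that disagreed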;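 also: run without ouabain in cells lacking the KCC2 cotransporter; slope of fluorescence scaled to its starting value between 10 and 20 s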
# * hit, by the source's call; i = inactive; ? = inconclusive; / = not tested or not shown. A selection: hits, their analogues and other compounds. The true share with any hit is near 4.7%.
SMILES,MrgX1 antagonist,RGS4 act,RGS4 inh,Cl transport mod,MrgX1 allo act,MrgX1 agonist,KCC2 secondary,KCC2 bumet counter,KCC2 secondary2,HEK293 Tl flux,KCC2 retest ouab,HEK293 Tl flux2
CC(=O)NNC(=O)c1sc(=S)n2c1[nH]c(=O)c1sccc12,i,i,i,8.2*,i,i,0.0076,0.01*,0.028,0.012*,?,0.012*
O=c1c2cccnc2[nH]c(=S)n1CCC1=CCCCC1,i,i,i,68*,i,i,0.041*,0.16*,0.051*,0.074*,0.085*,0.047*
Cc1nc2ccc(Br)cc2c2c1CC(CO)O2 (configuration not stated),i,i,i,/,i,i,/,/,/,/,/,/
O=C(Nc1nc(-c2ccccn2)cs1)c1cc(Cl)ccc1[N+](=O)[O-],i,i,i,6.8*,i,i,0.014*,0.037*,0.039,0.018*,0.038*,0.015*
O=C(O)CCn1c(CO)nc2ccccc21,i,i,i,0.15,i,i,/,/,/,/,/,/
N#Cc1c(NC(=O)CSc2nc(N)cc(=O)[nH]2)sc2c1CCCCCC2,i,i,i,/,i,i,0.0062,0.0049,0.027*,0.0075,?,0.0098
Cc1noc(C)c1CSCC(=O)Nc1nc2ccc(S(C)(=O)=O)cc2s1,i,i,i,/,i,i,/,/,/,/,/,/
S=c1[nH]nc(-c2ccccn2)n1/N=C/c1ccc(-c2ccccc2Cl)o1,i,i,i,132*,i,i,0.12*,0.14*,0.031,0.13*,0.15*,0.013*
COc1ccc2cc(CCNC(=O)c3ccc(S(=O)(=O)N4CCOCC4)cc3)c(=O)[nH]c2c1,i,i,i,/,i,i,/,/,/,/,/,/
O=C(c1ccc(S(=O)(=O)c2cccc(Cl)c2)c([N+](=O)[O-])c1)N1CCN(c2ccccn2)CC1,i,i,i,-5*,i,i,0.0058,0.0046,0.022*,0.0077,?,0.01
O=C(Nc1nnc(-c2ccc3c(c2)CCCC3)o1)c1c(F)cccc1F,i,i,i,16*,i,i,0.017*,0.047*,0.037,0.02*,0.035*,0.013*
O=C(CCN1CCN(Cc2ccccc2)CC1)Nc1cccc(Cl)c1,i,i,i,-3.8*,i,i,0.0057,0.0052,0.024*,0.0078,0.014*,0.0099
O=C(Nc1cccc(-c2nnn(CC(=O)N3CCc4ccccc4C3)n2)c1)C1CCC1,i,i,i,/,i,i,0.017,0.0043,?,?,0.014*,0.01
COc1ccc(N2CCN(C(=O)c3ccc4c(c3)NC(=O)C(CSCc3ccc(C)cc3)N4)CC2)cc1 (configuration not stated),i,i,i,/,i,i,/,/,/,/,/,/
COCCn1c(SCc2csc(-c3ccccc3)n2)nc2ccccc21,i,i,i,-3.5*,i,i,0.0057,0.0049,0.029,0.0051*,0.015*,0.0091
Cc1ccc(OCC(=O)Nc2ccc(CN3CCOCC3)cc2)cc1,i,i,i,/,i,i,/,/,/,/,/,/
COc1ccc(-c2csc3ncnc(N4CCN(CCO)CC4)c23)cc1,i,i,i,/,i,i,/,/,/,/,/,/
CCOC(=O)N1CCN(C(=O)c2cccc(-n3c(=S)[nH]c4cc(Cl)ccc4c3=O)c2)CC1,i,i,i,/,i,i,0.0071,0.012*,?,0.017*,0.025*,0.02*
Cc1ccc(NC(=O)CSc2ccc(-c3ccco3)nn2)cc1,i,i,i,-3.3*,i,i,0.018,0.0052,0.022*,0.0076,0.013,0.01
CCN1CCN(C(=O)/C=C/c2ccc(C)o2)CC1,i,i,i,0.76,i,i,/,/,/,/,/,/
COc1ccccc1/C=C/C=N/n1c(-c2ccc(Cl)cc2)n[nH]c1=S,i,i,i,13*,i,i,0.0092,0.023*,0.03,0.011*,0.031*,?
COc1ccc(-c2c(NC(=O)CC(C)C)n(C)c3ccccc3c2=O)cc1OC,i,i,i,/,i,i,/,/,/,/,/,/
CCN(CC(=O)NC(C)(C)C)C(=O)CN1c2cccc3cccc(c23)S1(=O)=O,i,i,i,/,i,i,/,/,/,/,/,/
COc1cccc(NC(=O)CN(C)C(=O)Cn2c(=O)oc3ccccc32)c1,i,i,i,/,i,i,/,/,/,/,/,/
CC(C)N1CCN(CCCc2ccccc2)CC1CCO (configuration not stated),i,i,i,/,i,i,/,/,/,/,/,/
C=CCn1c(CSc2nc3ccccc3s2)n[nH]c1=S,i,i,i,-4.4*,i,i,0.015,0.0093*,0.024*,0.0099*,0.014*,?
Cc1ccc(C(=O)Nc2cccc(C(=O)N/N=C/c3ccc(F)cc3)c2)cc1,i,i,i,/,i,i,/,/,/,/,/,/
